Laboratory results taken from ChEMBL document CHEMBL1146567, “Isolation and structure of ruprechstyril from Ruprechtia tangarana” (2003).
In brackets after ≈: the same amount, converted by molar mass. Activity calls are given as the source filed them. The rule behind the calls is not given here.

Legend:
[1] = system: P388; test: Cytotoxicity against mouse P388 cells; assay type: functional
[2] = system: Candida albicans; test: Antimicrobial activity against Candida albicans up to 64 ug/mL by broth microdilution susceptibility assay; assay type: functional, organism-based
How it was run: (§1)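 Broth microdilution susceptibility testing. Growth inhibition read-out is reported as the minimum inhibitory concentration, in μg/mL.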

[3] = system: Enterobacter cloacae; test: Antimicrobial activity against Enterobacter cloacae up to 64 ug/mL by broth microdilution susceptibility assay; assay type: functional, organism-based; how it was run: as §1
[4] = system: Micrococcus luteus; test: Antimicrobial activity against Micrococcus luteus up to 64 ug/mL by broth microdilution susceptibility assay; assay type: functional, organism-based; how it was run: as §1
[5] = system: Streptococcus pneumoniae; test: Antimicrobial activity against Streptococcus pneumoniae up to 64 ug/mL by broth microdilution susceptibility assay; assay type: functional, organism-based; how it was run: as §1
[6] = system: Neisseria gonorrhoeae; test: Antimicrobial activity against Neisseria gonorrhoeae up to 64 ug/mL by broth microdilution susceptibility assay; assay type: functional, organism-based; how it was run: as §1
[7] = system: Cryptococcus neoformans; test: Antimicrobial activity against Cryptococcus neoformans up to 64 ug/mL by broth microdilution susceptibility assay; assay type: functional, organism-based; how it was run: as §1
[8] = system: Enterococcus faecalis; test: Antimicrobial activity against Enterococcus faecalis up to 64 ug/mL by broth microdilution susceptibility assay; assay type: functional, organism-based; how it was run: as §1
[9] = system: Stenotrophomonas maltophilia; test: Antimicrobial activity against Stenotrophomonas maltophilia up to 64 ug/mL by broth microdilution susceptibility assay; assay type: functional, organism-based; how it was run: as §1
[10] = system: Staphylococcus aureus; test: Antimicrobial activity against Staphylococcus aureus up to 64 ug/mL by broth microdilution susceptibility assay; assay type: functional, organism-based; how it was run: as §1
[11] = system: Escherichia coli; test: Antimicrobial activity against Escherichia coli up to 64 ug/mL by broth microdilution susceptibility assay; assay type: functional, organism-based; how it was run: as §1
[12] = system: Enterococcus faecalis; test: Antimicrobial activity against Enterococcus faecalis by broth microdilution susceptibility assay; assay type: functional
How it was run: (§2)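 Broth microdilution susceptibility testing; the value recorded is the minimum inhibitory concentration of growth, given in μg/mL, and sometimes reported as a range.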

[13] = system: Micrococcus luteus; test: Antimicrobial activity against Micrococcus luteus by broth microdilution susceptibility assay; assay type: functional; how it was run: as §2

Row | Structure (SMILES) | Activity [1] | Activity [2] | Activity [3] | Activity [4] | Activity [5] | Activity [6] | Activity [7] | Activity [8] | Activity [9] | Activity [10] | Activity [11] | EC50 ([1]; read-out: ED50 (the source's name)) [µg/mL] | MIC [12] [µg/mL] | MIC [13] [µg/mL]
1 | CC[C@H](/C=C/[C@@H](C)[C@H]1CC[C@H]2[C@@H]3CC=C4C[C@@H](O)CC[C@]4(C)[C@H]3CC[C@]12C)C(C)C | inactive |  |  |  |  |  |  |  |  |  |  |  |  | 
2 | COc1cc(C)c2c(=O)c3c(O)cc(OC)cc3oc2c1 | inactive | inactive | inactive | inactive | inactive | inactive | inactive | inactive | inactive | inactive | inactive |  |  | 
3 | COc1cc(C)c(C(=O)Oc2cc(C)c(C(=O)O)c(OC)c2)c(O)c1 | inactive | inactive | inactive | inactive | inactive | inactive | inactive | inactive | inactive | inactive | inactive |  |  | 
4 | COC(=O)[C@]12Oc3ccc(-c4ccc5c(c4O)C(=O)C4=C(O)C[C@@H](C)[C@H](O)[C@@]4(C(=O)OC)O5)c(O)c3C(=O)C1=C(O)C[C@@H](C)[C@@H]2O [SECALONIC ACID A] |  |  |  |  |  |  |  |  |  |  |  | 3.5 (≈ 5.48 µM) | 32 (≈ 50.1 µM) | 4 (≈ 6.26 µM)
5 | COc1c(OC)c2oc(=O)c3cc(O)c(OC)c4oc(=O)c(c1O)c2c43 | inactive | inactive | inactive | inactive | inactive | inactive | inactive | inactive | inactive | inactive | inactive |  |  | 
6 | COC(=O)c1cc(O)cc(OC)c1Oc1cc(C)cc(O)c1C(=O)OC | inactive | inactive | inactive | inactive | inactive | inactive | inactive | inactive | inactive | inactive | inactive |  |  | 
7 | CCCCCc1cc2cc(OC)cc(O)c2c(=O)[nH]1 | inactive | inactive | inactive | inactive | inactive | inactive | inactive | inactive | inactive | inactive | inactive |  |  | 
